Results as given in ChEMBL document CHEMBL1138917, “FK506-binding protein ligands: structure-based design, synthesis, and neurotrophic/neuroprotective properties of substituted 5,5-dimethyl-2-(4-thiazolidine)carboxylates” (2006).
The source made the active and inactive calls. No cut-off for these calls is given here.

Experiments:
[1] = target: T1, Peptidyl-prolyl cis-trans isomerase FKBP4 (Homo sapiens) (UniProt Q02790); test: Increase in neurite outgrowth in chick embryo dorsal root ganglion at 1 pM in presence of NGF; type: functional, tissue-based; settings: Gallus gallus, target entry is the homologue from another species
T1 sequence (whole entry): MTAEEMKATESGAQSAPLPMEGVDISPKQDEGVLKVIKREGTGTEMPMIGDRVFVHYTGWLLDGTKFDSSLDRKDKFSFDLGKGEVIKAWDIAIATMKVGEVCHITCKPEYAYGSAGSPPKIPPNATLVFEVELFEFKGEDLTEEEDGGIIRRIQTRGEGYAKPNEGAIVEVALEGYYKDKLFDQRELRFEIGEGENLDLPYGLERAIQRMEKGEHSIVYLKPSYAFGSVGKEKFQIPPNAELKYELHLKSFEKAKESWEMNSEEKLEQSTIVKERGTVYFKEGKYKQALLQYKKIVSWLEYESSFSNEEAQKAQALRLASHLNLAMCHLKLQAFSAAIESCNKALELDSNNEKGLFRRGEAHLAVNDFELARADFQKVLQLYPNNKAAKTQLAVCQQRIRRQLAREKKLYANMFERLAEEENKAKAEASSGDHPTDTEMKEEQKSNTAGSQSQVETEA
Outline: (§1)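 DRGs from 8-day chick embryos, on rat tail collagen-coated flasks, 5-6 per flask; after 1 h attachment at 37 °C, 5% CO2, treated with compound plus 0.15 ng/mL NGF in DMEM for 48 h. DMSO stock 1 mM, final DMSO below 10^-7 M. Phase-contrast scoring of neurite number and length, averaged over 15-18 ganglia; NGF-only controls; one-way ANOVA with Student-Newman-Keuls.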

[2] = target: T1, Peptidyl-prolyl cis-trans isomerase FKBP4 (Homo sapiens); test: Increase in neurite outgrowth in chick embryo dorsal root ganglion at 100 pM in presence of NGF; type: functional, tissue-based; settings: Gallus gallus, target entry is the homologue from another species; outline: as §1
[3] = system: Mus musculus; test: Neuroprotective activity against 6-OHDA-induced Kunming mouse peripheral sympathetic nerve injury measured as norepinephrine content in submandibular gland at 2 mg/kg, sc; type: functional; settings: route subcutaneous
Outline: (§2)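 Adult female Kunming mice, 22 g, lesioned with 6-OHDA 8 mg/kg i.p.; compound given s.c. 4 h before lesion and daily for 4 further days; vehicle controls. Killed 2 weeks after last dose; both submandibular glands weighed and homogenized with 3,4-dihydroxybenzylamine internal standard, centrifuged 30 min; norepinephrine in supernatant by HPLC-ECD, µg/g wet weight; mean ± SEM.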

[4] = target: T1, Peptidyl-prolyl cis-trans isomerase FKBP4 (Homo sapiens); test: Increase in neurite outgrowth in chick embryo dorsal root ganglion in presence of NGF; type: functional, tissue-based; settings: Gallus gallus, target entry is the homologue from another species; outline: as §1
[5] = target: T1, Peptidyl-prolyl cis-trans isomerase FKBP4 (Homo sapiens); test: Decrease in neurite outgrowth in chick embryo dorsal root ganglion at 1 nM in presence of NGF; type: functional, tissue-based; settings: Gallus gallus, target entry is the homologue from another species; outline: as §1
[6] = system: Mus musculus; test: Neuroprotective activity against 6-OHDA-induced Kunming mouse peripheral sympathetic nerve injury measured as norepinephrine content in submandibular gland at 10 mg/kg, sc; type: functional; settings: route subcutaneous; outline: as §2
[7] = target: T1, Peptidyl-prolyl cis-trans isomerase FKBP4 (Homo sapiens); test: Increase in neurite outgrowth in chick embryo dorsal root ganglion in absence of NGF; type: functional, tissue-based; settings: Gallus gallus, target entry is the homologue from another species

Activity [1] | Activity [2] | SMILES | other results
Active | Active | CCC(C)(C)C(=O)C(=O)N1[C@H](C(=O)OC/C=C/c2ccccc2)CSC1(C)C | 
Active | Active | CCCCCCC(=O)C(=O)N1[C@H](C(=O)OCCCc2ccccc2)CSC1(C)C | 
Active | Active | C=CCCCCCCCCOC(=O)[C@@H]1CSC(C)(C)N1C(=O)C(=O)C(C)(C)C | 
 |  | C=CC[C@@H]1/C=C(\C)C[C@H](C)C[C@H](OC)[C@H]2O[C@@](O)(C(=O)C(=O)N3CCCC[C@H]3C(=O)O[C@H](/C(C)=C/[C@@H]3CC[C@@H](O)[C@H](OC)C3)[C@H](C)[C@@H](O)CC1=O)[C@H](C)C[C@@H]2OC [TACROLIMUS ANHYDROUS] | Activity [3]: 2.33 µg/g
Active | Active | CC(C)(C)C(=O)C(=O)N1[C@H](C(=O)OCCCc2ccccc2)CSC1(C)C | 
Active | Active | CC(C)(C)C(=O)C(=O)N1[C@H](C(=O)OCCCc2cccnc2)CSC1(C)C | Activity [4]: Dose-dependent effect; Activity [5]: Active; Activity [6]: 2.31 µg/g; Activity [7]: inactive
Active | Active | CCCCCCC(=O)C(=O)N1[C@H](C(=O)OCCc2ccccc2Cl)CSC1(C)C | 
